Assay results taken from article PMC5815365 (Molecular pharmaceutics, 2016).
Several values for one entry are separate records, joined by “and”; a condition that tells them apart may be missing. Equal entries are not always repeated. Structures can show the parent of a compound that is named as a salt. Where two headings read alike, the source gives them in different places.

Tests used:
[1] = tested on: MCF-7 xenografts; assay: Ex vivo dye biodistribution analysis by NIRF of harvested tumors and organs; format: in vivo, mice; conditions: day 2 of injection
Procedure, shortened: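 Ovariectomized female athymic mice carried mammary fat-pad MCF-7 xenografts (5 million cells in Matrigel, estradiol:cholesterol 1:3 implants), grown to about 150 mm3. A separate cohort received 17 nmol dye i.p. After IVIS imaging, mice were killed by ketamine/xylazine overdose at each time point. Tumor, muscle, liver, lung, heart, kidneys and skin were rinsed, dried and IVIS-imaged; organ ROIs were normalized to tumor volume.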

[2] = Partition coefficient in n-octanol and water, measured by NIR fluorescence; format: physicochemical; conditions: octanol–water partitioning measured with NIRF
Procedure, shortened: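 Compound (5 nmol) was shaken 10 min in 0.6 mL n-octanol plus 0.6 mL water (final 4.15 μM, within the linear fluorescence range), then centrifuged at 10,000 rpm for 5 min. Triplicate 100 μL aliquots of each layer were imaged on IVIS (Ex/Em 745/820 nm) as ROI average radiance. log P = log(octanol/water intensity), corrected by a per-probe solvent factor; mean and SD reported.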

[3] = tested on: MCF-7 xenografts; assay: In vivo NIRF imaging of tumor uptake in nude mice bearing MCF-7 xenografts; conditions: for retention of fluorescence in tumors: two days after injection
Procedure, shortened: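 Nude mice with estradiol-supported MCF-7 mammary fat-pad xenografts (about 150 mm3) received 17 nmol dye i.p. (n = 3). They were imaged under 2% isoflurane at serial time points up to 8 days on IVIS (Ex 740/Em 820 nm, auto exposure, F-stop 2). Tumor ROI radiance (p/s/cm2/sr) was background-subtracted using another body region and normalized to tumor volume.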

[4] = Cell viability / growth inhibition in benign breast epithelial cells; format: cell-based; conditions: human, MCF-10A cells (benign breast epithelial cells)
[5] = tested on: LTED cells; assay: Cell viability / growth inhibition by cell number count; format: cell-based, human
Procedure, shortened: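 LTED cells (MCF-7-derived, phenol red-free medium, charcoal-dextran stripped FBS) seeded at 60,000/well in 6-well plates and grown 2 days at 37 °C. They were then exposed to test compound for 2–5 days with 0.1% final ethanol or DMSO vehicle. Cells were saline-rinsed, nuclei released with HEPES–MgCl2 and ZAP (ethylhexadecyldimethylammonium bromide/acetic acid) and Coulter-counted. Three independent repeats, normalized to 100% viability; dose–response curves gave IC50.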

Compound | fluorescence intensity in tumor tissue compared to muscle [1] | log P [2] | retention of fluorescence in tumors ([3]; 17 nmol/mouse) | viability at 2 days, 50 µM [4] | IC50 ([5]; Homo sapiens, read-out: IC50 (cell growth inhibition), LTED cells) | IC50 ([5]; read-out: IC50 (cell growth inhibition), LTED cells) | inhibition of cells ([5]; up to 75 μM) | time of peak uptake (NIRF) ([3]; 17 nmol/mouse) | fluorescence intensity disappeared ([3]; 8 days after injection)
CC1(C)C(/C=C/C2=C(Cl)C(=C\C=C3/N(CCCS(=O)(=O)[O-])c4ccccc4C3(C)C)/CCC2)=[N+](CCCS(=O)(=O)[O-])c2ccccc21.[Na+] [Compound 6, 3H-indolium, 2-[2-[2-chloro-3-[[1,3-dihydro-3,3-dimethyl-1-(3-sulfopropyl)-2H-indol-2-ylidene]ethylidene]-1-cyclohexen-1-yl]ethenyl]-3,3-dimethyl-1-(3-sulfopropyl)-, inner salt, sodium salt] | 6.3 fold | −1.13 | retained in the tumors |  |  |  |  |  | 
CC1(C)C(/C=C/C2=C(Cl)C(=C/C=C3\N(CCCCCC(=O)O)c4ccccc4C3(C)C)/CCC2)=[N+](CCCCCC(=O)O)c2ccccc21 [Compound 7] | 4.5 fold | 1.35 | retained in the tumors |  |  |  |  |  | 
CC(C)=CCC/C(C)=C/CC/C(C)=C/CSc1ccccc1C(=O)O [FTS, S-trans-trans-farnesylthiosalicylic acid] |  |  |  | ~100% | ~51.3 µM | ~51.8 µM and < 50 µM | 70–75% |  | 
CC1(C)C(=CC=C2CCCC(C=CC3=[N+](CCCCS(=O)(=O)[O-])c4ccccc4C3(C)C)=C2Cl)N(CCCCCC(=O)O)c2ccccc21 [Compound 5, 3H-Indolium, 2-[2-[3-[2-[1-(5-Carboxypentyl)-1,3-dihydro-3,3-dimethyl-2H-indol-2-ylidene]ethylidene]-2-chloro-1-cyclohexen-1-yl]ethenyl]-3,3-dimethyl-1-(4-sulfobutyl) Inner Salt] | 8.6 fold | 0.49 | retained in the tumors |  |  |  |  | about 30 h | 80%
